The values that follow come from ChEMBL document CHEMBL1131229, “Synthesis, rotamer orientation, and calcium channel modulation activities of alkyl and 2-phenethyl 1,4-dihydro-2,6-dimethyl-3-nitro-4-(3- or 6-substituted-2-pyridyl)-5-pyridinecarboxylates” (J Med Chem, 1998).

The species entered for assay [1] is Cavia porcellus. Briefly: Percent decrease in tonic contractile response in guinea pig ileal longitudinal smooth muscle. It counts as functional. The following applies: Muscle tissue. The method, boiled down:
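Guinea pig ileum longitudinal smooth muscle, tonic (slow) contraction evoked by carbachol at 1.6 × 10^-7 M (muscarinic, Ca²⁺-dependent). Test compound applied over a dose range. Concentration giving 50% inhibition (IC50 ± SEM, n = 3-18) read graphically from the dose-response curve.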

The species entered for assay [2] is Cavia porcellus. Description: Calcium channel agonist activity as percent increase in tonic contractile response in guinea pig left atrium. Format: functional. The settings on record: Cardiac atrium. The essentials: (§1)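 Racemic test compounds on isolated guinea pig left atrium, scored as positive inotropic (contractile) response. Dose-response curves constructed. EC50 (± SEM) taken graphically as the molar concentration producing 50% of the maximum contractile increase; number of experiments reported.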

For assay [3], the species on record is Cavia porcellus. Description: Calcium channel agonist activity as percent increase in tonic contractile response in guinea pig left atrium, Weak agonist. It counts as functional, Cardiac atrium. The method, boiled down: as §1
The species entered for assay [4] is Cavia porcellus. Description: Calcium channel agonist activity as percent increase in tonic contractile response in guinea pig left atrium, Weak antagonist. Format: functional, Cardiac atrium.

The structures appear in SMILES notation. Bounds are passed on as bounds.

In assay [1], `CC1=NC(C)=C([N+](=O)[O-])C(c2ncccc2-c2ccccc2)/C1=C(/O)OCCc1ccccc1` (centres undefined) returned an IC50 of 3.35 µM.

`CC1=NC(C)=C([N+](=O)[O-])C(c2cccc([N+](=O)[O-])n2)/C1=C(/O)OCCc1ccccc1` (centres undefined) returned an IC50 in assay [1] of 4.74 µM.

`CC1=NC(C)=C([N+](=O)[O-])C(c2ccccn2)/C1=C(/O)OCCc1ccccc1` (centres undefined) came in with an IC50 in assay [1] of 0.639 µM. Compared with the last compound, the IC50 is about 7.4-fold lower.

In turn, `CC1=NC(C)=C([N+](=O)[O-])C(c2ncccc2C)/C1=C(/O)OC(C)C` (centres undefined) yielded an IC50 in assay [1] of 2.82 µM. The concentration for a half-maximal effect (EC50) in assay [2] turned out to be 9.97 µM.

In assay [1], `CC1=NC(C)=C([N+](=O)[O-])C(c2ncccc2Cl)/C1=C(/O)OCCc1ccccc1` (centres undefined) registered an IC50 of 5.17 µM.

As for `CC1=NC(C)=C([N+](=O)[O-])C(c2cccc(C)n2)/C1=C(/O)OC(C)C` (centres undefined), in assay [1], the IC50 is 25.1 µM. For the same compound, the EC50 in assay [2] was found to be 1.81 µM.

`CC1=NC(C)=C([N+](=O)[O-])C(c2ncccc2C)/C1=C(/O)OCCc1ccccc1` (centres undefined) came in with a concentration for half-maximal inhibition (IC50) in assay [1] of 5.43 µM.

`CO/C(O)=C1/C(C)=NC(C)=C([N+](=O)[O-])C1c1cccc(C)n1` (centres undefined) displayed an IC50 in assay [1] of 2.29 µM. For the same compound, the EC50 result in assay [3] was “Partial agonist”.

Compound `CC1=NC(C)=C([N+](=O)[O-])C(c2cccc(Cl)n2)/C1=C(/O)OC(C)C` (centres undefined) yielded an IC50 in assay [1] of 16.7 µM. The EC50 in assay [2] turned out to be 5.96 µM.

On to `CC1=NC(C)=C([N+](=O)[O-])C(c2cccc(Cl)n2)/C1=C(/O)OCCc1ccccc1` (centres undefined), for which, in assay [1], the midpoint of inhibition, the IC50, lay at 1.51 µM.

Take `CC1=NC(C)=C([N+](=O)[O-])C(c2ncccc2C(F)(F)F)/C1=C(/O)OCCc1ccccc1` (centres undefined): the IC50 in assay [1] was greater than 59.8 µM.

Take `CC1=NC(C)=C([N+](=O)[O-])C(c2ncccc2[N+](=O)[O-])/C1=C(/O)OCCc1ccccc1` (centres undefined): in assay [1], inhibition was half-maximal at 77.7 µM (IC50).

Consider `CC1=NC(C)=C([N+](=O)[O-])C(c2cccc(C(F)(F)F)n2)/C1=C(/O)OCCc1ccccc1` (centres undefined), for which the IC50 in assay [1] turned out to be 1.41 µM.

For the compound `CC1=NC(C)=C([N+](=O)[O-])C(c2cccc(C)n2)/C1=C(/O)OCCc1ccccc1` (centres undefined), half-maximal inhibition in assay [1] (IC50) was put at 9.98 µM.

Regarding `CC1=NC(C)=C([N+](=O)[O-])C(c2cccc(-c3ccccc3)n2)/C1=C(/O)OCCc1ccccc1` (centres undefined), the IC50 in assay [1] was found to be 8.38 µM.

`CC1=NC(C)=C([N+](=O)[O-])C(c2ncccc2[N+](=O)[O-])/C1=C(/O)OC(C)C` (centres undefined) displayed an IC50 in assay [1] of 3.77 µM. In addition, in assay [4], the EC50 entry is on record as “Partial antagonist”.

In assay [1], `CCO/C(O)=C1/C(C)=NC(C)=C([N+](=O)[O-])C1c1cccc(C)n1` (centres undefined) displayed an IC50 of 17.2 µM. Moreover, in assay [2], the EC50 is 12.3 µM.

For the compound `COC(=O)C1=C(C)NC(C)=C(C(=O)OC)C1c1ccccc1[N+](=O)[O-]` [NIFEDIPINE], the IC50 in assay [1] turned out to be 0.014 µM.
